MC4R ag barr = agonists of human melanocortin 4 receptor (MC4R) beta-arrestin; U2OS MC4R beta-arrestin complementation, luminescence; percent of melanotan II response, DMSO zero; activation, % at 8.9 µM; actives 0.98% (n = 360,000);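 active = activation above a per-plate cutoff, the mean activation of sample wells on that plate plus 3 SD, cut at about 8% in these data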
Target sequence (P32245 whole entry, looked up): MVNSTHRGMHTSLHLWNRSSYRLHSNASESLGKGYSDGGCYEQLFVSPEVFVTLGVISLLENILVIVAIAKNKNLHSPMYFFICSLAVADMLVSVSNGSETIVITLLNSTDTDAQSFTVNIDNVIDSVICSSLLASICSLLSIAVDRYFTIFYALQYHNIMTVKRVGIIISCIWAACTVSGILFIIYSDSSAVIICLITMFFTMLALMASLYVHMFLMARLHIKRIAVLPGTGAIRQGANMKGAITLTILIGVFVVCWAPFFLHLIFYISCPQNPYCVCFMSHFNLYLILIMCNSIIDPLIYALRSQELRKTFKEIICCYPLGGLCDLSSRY
MC4R antag cAMP = human MC4R antagonism in cAMP assay | P32245 | MC4R-expressing cells, MTII-stimulated cAMP, LANCE TR-FRET | inhibition, % at 6.5 µM | actives 0.48% (n = 360,000) | AID 540295;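 active = inhibition above its plate's cutoff, the mean of tested wells on that plate plus 3 SD, cut at about 29% in these data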;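 note: 0% = Melanotan II alone and 100% = Melanotan II plus saturating MCL0020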
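Assay system: human MC4R-expressing U2OS cells; reagent: Melanotan II stimulation of cells; dosing: 6.5 µM single dose; timing: compound 30 min, challenge 1 h, detection 1 h; signal: TR-FRET cAMP assay; replicates: one well per compound, no replicates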
GalR3 antagonist = antagonists of human GalR3; O60755; HEK293 GalR3-CNG cAMP membrane potential fluorescence; galR3 body fused to GalR1 C-terminus; inhibition, % at 3 µM; actives 0.44% (n = 360,000); AID 651719;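 active = inhibition above the screen-wide average plus 3 SD, cut at about 13% in these data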;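 note: forskolin and galanin both at EC90 stimulate the cells; cAMP rise reported by CNG channel membrane potential dye signal; 0% = forskolin plus galanin with DMSO and 100% = forskolin alone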
Calb FLC = C. albicans growth modulation with fluconazole | growth inhibition, % (concentration not given with the values) | C. albicans CaCi-2 + fluconazole, Alamar Blue growth, 48 h | actives 0.57% (n = 300,000);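 active = growth inhibition above about 58% in most replicates, limit read from the data, passing the limit was not always enough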;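 note: all wells also contain fluconazole at 8 µg/ml as a sub-toxic cotreatment; 0% = median of DMSO wells and 100% = median of geldanamycin control wells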
Efflux pump mplx = inhibitors of Candida antifungal efflux pumps expressed in yeast. AID 485275. inhibition, % at 10 µM. actives 0.44% (n = 330,000). S. cerevisiae Candida pump triplex, Nile Red efflux;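 active = plate passing quality check with inhibition over a set limit, or well fluorescence over plate mean plus 4 SD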;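 note: Nile Red retained in pooled yeast measured as flow cytometry median fluorescence; 0% = buffer negative control and 100% = Enniatin B positive control; higher means more Nile Red kept so more efflux inhibition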
H9c2 TAG inh = triacylglycerol accumulation inhibition; H9c2 cells, Nile Red lipid (TAG) fluorescence; cells loaded with 200 µM oleic acid; inhibition, % at 12.5 µM; AID 651582; actives 0.66% (n = 230,000);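 active = pattern-corrected inhibition of lipid staining of at least 50% with the nuclear-stain viability signal not falling by more than 50%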;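 note: 0% = DMSO wells and 100% = triacsin C control wells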
GalR3 conf = confirmation of human galanin receptor 3 antagonists | shares compounds with GalR3 antagonist | HEK293 GalR3 CNG cAMP biosensor, membrane potential fluorescence; galR3 fused to GalR1 carboxy tail; challenged with forskolin and galanin at EC90 | inhibition, % at 3 µM | actives 59% (n = 1,600);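 active = inhibition above the primary screen's cutoff, the mean inhibition of all screened compounds plus 3 SD, cut at about 13% in these data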;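 note: 0% = forskolin plus galanin and 100% = forskolin alone with DMSO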
CNG parental = parental cell agonism counter-screen for GalR3 antagonists. shares compounds with GalR3 antagonist. HEK293-CNG parental cells, cAMP membrane potential fluorescence; normalised: DMSO wells 0%, forskolin wells 100%. activation, % at 3 µM. actives 10% (n = 1,600); in the data active = activation above about 1.3%
Active calls of the source: *. Only some compounds are listed: those with a hit (about 2.9% of all), similar ones and a draw of the others.

For CCn1c(SCCN2CCCCC2)nc2c1c(=O)n(C)c(=O)n2C the results were MC4R ag barr -0.3, MC4R antag cAMP -0.5, GalR3 antagonist -0.5 and H9c2 TAG inh -4.8.
`Cc1c(C(C)C)c(=O)n(-c2ccc(S(=O)(=O)NC3CCCCC3)cc2)n1C` gave MC4R ag barr -0.6, MC4R antag cAMP 2.0, GalR3 antagonist 41.1*, Calb FLC -8.0, Efflux pump mplx 0.2, GalR3 conf 51.4* and CNG parental -0.1.
Screening CCCNC(=O)c1noc2c1CCc1ccccc1-2 returned MC4R ag barr -1.4, MC4R antag cAMP 4.6, GalR3 antagonist 1.3, Calb FLC -6.2, Efflux pump mplx 0.0 and H9c2 TAG inh -17.2.
Screening CC(C)c1ccc(CN2CCN(C(=O)CSc3nnnn3C3CC3)CC2)cc1 returned MC4R ag barr 0.6, MC4R antag cAMP -1.1, GalR3 antagonist 96.7*, Efflux pump mplx 0.1, H9c2 TAG inh -27.1, GalR3 conf 106.5* and CNG parental -0.3.
For C/C(=N\Nc1nc2ccccc2s1)c1ccc(Br)s1 the results were MC4R ag barr -3.0, MC4R antag cAMP -19.6, GalR3 antagonist -2.6, Calb FLC -73.5 and Efflux pump mplx 0.2.
For COc1ccc(CNCCC(c2ccc(OC(C)C)cc2)C(C)C)cc1OC (stereo not given) the results were MC4R ag barr 1.2, MC4R antag cAMP 6.7, GalR3 antagonist -9.1, Calb FLC -22.4 and Efflux pump mplx 0.1.
Screening Cc1cc(N2CCN(c3nc4ccccc4s3)CC2)n2ncnc2n1 returned MC4R ag barr 0.4, MC4R antag cAMP 2.5, GalR3 antagonist 23.9*, Calb FLC -2.2, Efflux pump mplx -0.2, GalR3 conf 37.0* and CNG parental -0.1.
For Cc1ccc2nc(CSc3nc(C)nc4c3oc3ccccc34)[nH]c2c1 the results were MC4R ag barr -0.8, MC4R antag cAMP 4.3, GalR3 antagonist 1.8, Efflux pump mplx 0.4 and H9c2 TAG inh 1.6.
CCOc1ccc(NC(=O)N2CCN(c3nc4ccccc4s3)CC2)cc1 was read as MC4R ag barr -0.3, MC4R antag cAMP -1.9, GalR3 antagonist -6.9, Calb FLC -7.6, Efflux pump mplx -0.1 and H9c2 TAG inh -20.9.
For Nc1ccn([C@@H]2O[C@H](C(=O)N[C@H](Cc3ccccc3)C(=O)Nc3ccc4scnc4c3)[C@@H](O)[C@H]2O)c(=O)n1 the results were GalR3 antagonist -5.8.
Cc1noc(C)c1Cn1nc(C(=O)O)c2ccccc2c1=O was read as MC4R ag barr -0.8, MC4R antag cAMP 4.7, GalR3 antagonist 19.2*, Calb FLC 32.5, Efflux pump mplx -0.3, H9c2 TAG inh -4.0, GalR3 conf 27.0* and CNG parental 0.6.
COc1ccc(CC(=O)Nc2ccc(-c3cn4cccc(C)c4n3)cc2)cc1OC was read as MC4R ag barr 0.9, MC4R antag cAMP 5.0, GalR3 antagonist -6.2, Calb FLC 1.0, Efflux pump mplx -0.1 and H9c2 TAG inh 31.7.
For Cc1ccc(S(=O)(=O)N2CCOCC2)cc1C(=O)N1CCN(S(=O)(=O)c2cccs2)CC1 the results were MC4R ag barr 1.9, MC4R antag cAMP 4.8, GalR3 antagonist 13.1*, Calb FLC 1.7, Efflux pump mplx 0.0, H9c2 TAG inh -5.3, GalR3 conf -0.2 and CNG parental 0.1.
For Cc1cccc(C)c1NC(=O)N1CCN(c2nc3ccccc3s2)CC1 the results were MC4R ag barr -2.0, MC4R antag cAMP 10.3, GalR3 antagonist 39.3*, Calb FLC -13.1, Efflux pump mplx 0.1, H9c2 TAG inh 12.2, GalR3 conf 2.4 and CNG parental -0.4.
